Results: paper PMC4846470 (Psychopharmacology, 2016)
Entries after “also recorded” stand apart in the source; their conditions may differ.

Assays:
[1] = system: Male ND4 Swiss–Webster mice; assay: Locomotor activity; assay type: in vivo; settings: for Time of peak (maximal) locomotor depression after injection: active doses
Male Sprague-Dawley rats = assay: Drug discrimination in rats trained to discriminate Δ^9-THC; assay type: in vivo; settings: for Effect on rate of responding: cannabinoids at doses which substituted; for Substitution for the discriminative stimulus effects of Δ^9-THC: full substitution defined as ≥80% drug-appropriate responding
Summary of the method: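 Vehicle: ethanol/Cremophor EL/0.9% saline 1:1:18. In tests both levers paid and data ran to first reinforcer or 20 min. Six rats per compound got all doses. Pretreatment was at locomotor peak-depression time. Rate was responses/time to first reinforcer.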

[2] = biological target: human recombinant CB1 receptors (Homo sapiens, UniProt P21554); assay: Radioligand binding to human recombinant CB1 receptors in CHO cell membranes
human recombinant CB1 receptors, sequence (P21554 whole entry): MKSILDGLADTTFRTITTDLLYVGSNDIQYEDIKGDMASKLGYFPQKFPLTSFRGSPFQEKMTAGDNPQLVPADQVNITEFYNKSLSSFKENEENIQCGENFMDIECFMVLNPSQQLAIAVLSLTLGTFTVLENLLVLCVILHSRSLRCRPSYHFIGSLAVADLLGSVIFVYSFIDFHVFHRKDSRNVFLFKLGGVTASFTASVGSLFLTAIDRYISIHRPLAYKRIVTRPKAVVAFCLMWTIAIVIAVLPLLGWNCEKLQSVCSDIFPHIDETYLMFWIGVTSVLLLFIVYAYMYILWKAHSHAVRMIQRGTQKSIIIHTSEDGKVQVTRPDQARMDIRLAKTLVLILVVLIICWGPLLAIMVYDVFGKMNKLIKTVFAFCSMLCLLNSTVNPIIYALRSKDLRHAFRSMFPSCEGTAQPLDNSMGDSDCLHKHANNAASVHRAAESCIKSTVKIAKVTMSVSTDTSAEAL

[3] = biological target: human CB1 cannabinoid receptors (Homo sapiens, UniProt P21554); assay: Gi agonist effect: cAMP functional assay in CHO cells expressing CB1; assay type: cell-based; settings: for Emax: CHO, read-out: Maximum Effect (%)
human CB1 cannabinoid receptors, sequence (P21554 whole entry): as above

SMILES | Time of peak (maximal) locomotor depression after injection ([1]; mice, i.p.) | Ki [2] | EC50 [3] | Emax [3] | Effect on rate of responding (Male Sprague-Dawley rats; THC-trained rats) | further results
CCCCCc1cc(O)c2c(c1)OC(C)(C)[C@@H]1CCC(C)=C[C@@H]21 [Δ^9-THC, Δ^9-Tetrahydrocannabinol, reference compound] | 30 to 60 min |  |  |  |  | ED50 Locomotor Activity (locomotor depressant effects) ([1]; mice, i.p., dose producing 1/2 maximal depression, mean with 95% confidence interval): 12.99 (2.51 to 67.21) mg/kg; ED50 Drug Discrimination (discriminative stimulus effects) (Male Sprague-Dawley rats; THC-trained rats, i.p., mean with 95% confidence interval): 1.15 (0.21 to 6.27) mg/kg
CCCCCn1nc(C(=O)NC(C(N)=O)C(C)(C)C)c2ccccc21 (stereo not drawn) [ADB-PINACA, N-[1-(aminocarbonyl)-2,2-dimethylpropyl]-1-pentyl-1H-indazole-3-carboxamide] | 20 min | 0.59 nM | 0.024 nM | 99.6% |  | 
O=C(c1cccc2ccccc12)c1nn(CCCCCF)c2ccccc12 [THJ-2201, (1-(5-fluoropentyl)-1H-indazol-3-yl)(naphthalen-1-yl)methanone] |  |  | 0.64 nM | 96.6% |  | 
CCCCCn1cc(C(=O)c2ccc(CC)c3ccccc23)c2ccccc21 [JWH-210, (4-ethyl-1-naphthalenyl)(1-pentyl-1H-indol-3-yl)-methanone] |  | 1.01 nM | 111 nM | 98.2% | modest depression of rate of responding | Mice with tremors upon handling ([1]; 8 h following 10 mg/kg i.p.): 6 of 8
CCCCCn1cc(C(=O)NC(C(N)=O)C(C)(C)C)c2ccccc21 (stereo not drawn) [ADBICA, N-(1-amino-3,3-dimethyl-1-oxobutan-2-yl)-1-pentyl-1H-indole-3-carboxamide] | ≤ 20 min | 1.3 nM | 0.38 nM | 97.4% |  | 
CCCCCn1cc(C(=O)c2ccc(C)c3ccccc23)c2ccccc21 [JWH-122, (4-methyl-1-naphthalenyl)(1-pentyl-1H-indol-3-yl)-methanone] |  | 3.35 nM | 2.8 nM | 102% |  | 
CNC(C)Cc1ccc2c(c1)OCO2 (stereo not drawn) [MDMA, 3,4-Methylenedioxy-methamphetamine] |  |  |  |  | dose-dependently depressed rate of responding | Maximum THC-appropriate responding (Male Sprague-Dawley rats; THC-trained rats, following 1.5 mg/kg, negative control): 11%; Substitution for the discriminative stimulus effects of Δ^9-THC (Male Sprague-Dawley rats; THC-trained rats): did not substitute; also recorded: failed to substitute; Rats that failed to complete the first fixed ratio (Male Sprague-Dawley rats; following 3 mg/kg, n=9): 6 of 9
CCCCCn1cc(C(=O)c2ccc(OC)cc2)c2ccccc21 [RCS-4, (4-methoxyphenyl)(1-pentyl-1H-indol-3-yl)methanone] |  | 22.5 nM | 20 nM | 101% | modest depression of rate of responding | Substitution for the discriminative stimulus effects of Δ^9-THC (Male Sprague-Dawley rats; THC-trained rats): full substitution
